“And” between values parts separate entries of the source, which are not always exact repeats. Identical values can stand only once.
Target: Endothelial PAS domain-containing protein 1 (Homo sapiens) (UniProt Q99814)
Experiment: HIF-1a and HIF-2a reporter inhibitors, SAR follow-up, cell-based, luminescence, MIAPaCa-2, 786-0, panel (AID 652011)
Settings: MIAPaCa-2/PANC HIF reporter, luciferase luminescence, desferoxamine, overnight, HIF2a PANC, run 1; at 99 µM (top of the series)
In short: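 Detection: luminescence, One-Glo; Reagent: desferoxamine; Incubation: overnight seeding and compound exposure, 37 °C, 5% CO2, 10-min detection.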

Endothelial PAS domain-containing protein 1 (Homo sapiens), sequence (Q99814 whole entry, looked up, the tested form may be a part): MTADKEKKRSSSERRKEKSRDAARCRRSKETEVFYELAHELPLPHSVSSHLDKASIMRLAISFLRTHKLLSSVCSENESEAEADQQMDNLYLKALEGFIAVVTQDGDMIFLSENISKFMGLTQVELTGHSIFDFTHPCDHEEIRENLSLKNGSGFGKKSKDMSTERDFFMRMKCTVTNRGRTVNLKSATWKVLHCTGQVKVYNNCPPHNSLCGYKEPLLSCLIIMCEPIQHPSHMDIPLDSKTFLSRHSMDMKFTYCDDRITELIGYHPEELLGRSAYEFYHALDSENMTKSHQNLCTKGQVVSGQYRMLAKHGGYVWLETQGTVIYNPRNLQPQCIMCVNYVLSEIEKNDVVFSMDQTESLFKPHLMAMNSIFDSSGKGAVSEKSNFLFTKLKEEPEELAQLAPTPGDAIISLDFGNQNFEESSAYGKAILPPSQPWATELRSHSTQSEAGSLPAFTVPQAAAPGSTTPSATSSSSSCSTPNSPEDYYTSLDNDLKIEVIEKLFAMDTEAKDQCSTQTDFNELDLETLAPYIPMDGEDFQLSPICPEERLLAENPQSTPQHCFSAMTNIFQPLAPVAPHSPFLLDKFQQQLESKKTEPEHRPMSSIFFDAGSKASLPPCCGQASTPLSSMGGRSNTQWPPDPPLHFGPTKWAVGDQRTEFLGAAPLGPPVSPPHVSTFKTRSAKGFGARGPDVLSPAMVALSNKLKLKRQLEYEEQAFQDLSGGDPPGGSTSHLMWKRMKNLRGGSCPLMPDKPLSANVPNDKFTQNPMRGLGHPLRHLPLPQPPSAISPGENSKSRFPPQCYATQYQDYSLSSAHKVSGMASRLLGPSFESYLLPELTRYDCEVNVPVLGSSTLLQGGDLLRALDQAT

| Compound | inhibition |
| --- | --- |
| CCc1ccc(-c2noc(CCC(=O)NC(C)(C)C)n2)cc1 | -42.9% |
| CC(C)(C)NC(=O)CCc1nc(-c2ccc(C(C)(C)C)cc2)no1 | 83.8% |
| CC(C)NC(=O)CCc1nc(-c2ccc(C(C)(C)C)cc2)no1 | 80.3% |
| CC(C)(C)c1ccc(-c2noc(CCC(=O)N3CCOCC3)n2)cc1 | -33.9% |
| CCNC(=O)CCc1nc(-c2ccc(OCC)cc2)no1 | -27.3% |
| CCNC(=O)CCc1nc(-c2ccccc2C)no1 | 27.8% |
| CC(C)(C)c1ccc(-c2noc(CCC(=O)NC3CCCC3)n2)cc1 | 94.6% |
| CCc1ccc(-c2noc(CCC(=O)NC(C)CC)n2)cc1 (stereo not given) | -89.5% |
| CC(C)(C)c1ccc(-c2noc(CCC(=O)NCC3CCCO3)n2)cc1 (stereo not given) | 53.5% |
| CCNC(=O)CCc1nc(-c2cccc(F)c2)no1 | 19.4% |
| COc1cccc(NC(=O)CCc2nc(-c3ccc(C(C)(C)C)cc3)no2)c1 | 118% |
| CCC(C)NC(=O)CCc1nc(-c2ccc(C(C)C)cc2)no1 (stereo not given) | 12.1% |
| COc1ccccc1NC(=O)CCc1nc(-c2ccc(C(C)(C)C)cc2)no1 | 115% |
| CC(C)(C)c1ccc(-c2noc(CCC(=O)NC3CC3)n2)cc1 | 53.7% |
| CC(C)(C)c1ccc(-c2noc(CCC(N)=O)n2)cc1 | 115% and 99.9% |
| CC(C)(C)c1ccc(-c2noc(CCC(=O)NCc3ccco3)n2)cc1 | 86.1% and 78.5% |
| CCNC(=O)CCc1nc(-c2ccc(C(C)(C)C)cc2)no1 | 17.6% and 9.6% |
| CCc1ccc(-c2noc(CCC(=O)NC)n2)cc1 | 1.82% |
| CC(C)c1ccc(-c2noc(CCC(=O)NC3CC3)n2)cc1 | -39.8% |
| CC(C)(C)c1ccc(-c2noc(CCC(=O)NC3CCC3)n2)cc1 | 108% |
| CCCCc1ccc(-c2noc(CCC(=O)NC)n2)cc1 | -53% |
| CNC(=O)CCc1nc(-c2ccccc2)no1 | 11.4% and 50.7% |
| CCOc1ccc(-c2noc(CCC(=O)O)n2)cc1 | 109% |
| CC(C)(C)c1ccc(-c2noc(CCC(=O)Nc3cccc([N+](=O)[O-])c3)n2)cc1 | 89.8% |
| CCNC(=O)CCc1nc(-c2ccc(CC)cc2)no1 | -29.7% |
| CCc1ccc(-c2noc(CCC(=O)NC3CC3)n2)cc1 | -19.4% |
| CC(C)(C)NC(=O)CCc1nc(-c2ccccc2)no1 | 35.7% |
| CN(C)C(=O)CCc1nc(-c2ccc(C(C)(C)C)cc2)no1 | -71.1% and 11.2% |
| CCC(C)NC(=O)CCc1nc(-c2ccc(C(C)(C)C)cc2)no1 (stereo not given) | -20.2% |
| CCCCc1ccc(-c2noc(CCC(=O)NC(C)CC)n2)cc1 (stereo not given) | 45.6% |

Reference: PubChem BioAssay AID652011 (Sanford-Burnham Center for Chemical Genomics, 2013)
